Assay results reported in ChEMBL document CHEMBL1765023, “Acetyl analogs of combretastatin A-4: synthesis and biological studies” (Bioorg Med Chem, 2011).

Key:
[1] = test system: CAKI-1; assay: Growth inhibition of human Caki1 cells after 48 hrs by sulforhodamine B assay; format: functional; details: CAKI-1, 48 h
In short: (§1)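 NCI 60 human cancer cell line screen run at the National Cancer Institute. Cells had 48 h continuous exposure, and proliferation was read by sulforhodamine B staining. GI50 (50% growth inhibition) was taken from dose–response curves.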

[2] = test system: Mus musculus; assay: Toxicity in DBA2 mouse assessed as change in white blood count at 75 mg/kg, ip QD administered on alternate days for 17 days measured on day 23 relative to control; format: organism-based; set-up: dose 75 mg/kg, route intraperitoneal; details: in vivo, 408 h
In short: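 Healthy female DBA2 mice, 5–7 weeks old, five per group, received 75 mg/kg ip on days 1, 5, 9, 13 and 17. Vehicle was PET (PEG400/ethanol/Tween 80, 6:3:1), 5% glucose and DMSO, with final ethanol 15% and DMSO 10%. Controls received 100 µL vehicle. Body weight was measured every other day. At sacrifice on day 23, blood counts (hematocrit, WBC, granulocytes, platelets) and liver, kidney and spleen appearance and weight were assessed.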

[3] = test system: KM12; assay: Growth inhibition of human KM12 cells after 48 hrs by sulforhodamine B assay; format: functional; details: KM12, 48 h; in short: as §1
[4] = test system: ACHN; assay: Growth inhibition of human ACHN cells after 48 hrs by sulforhodamine B assay; format: functional; in short: as §1
[5] = Growth inhibition of human Hs 578T cells after 48 hrs by sulforhodamine B assay; format: functional; in short: as §1
[6] = test system: MOLT-4; assay: Growth inhibition of human MOLT4 cells after 48 hrs by sulforhodamine B assay; format: functional; details: MOLT-4, 48 h; in short: as §1
[7] = test system: UACC-62; assay: Growth inhibition of human UACC62 cells after 48 hrs by sulforhodamine B assay; format: functional; details: UACC-62, 48 h
In short: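 Tested in the NCI 60 human cancer cell line panel. Cells were exposed continuously for 48 h and proliferation was read by sulforhodamine B staining. GI50 (concentration for 50% growth inhibition), TGI (total growth inhibition) and LC50 were taken from dose–response curves.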

[8] = test system: NCI-H23; assay: Growth inhibition of human NCI-H23 cells after 48 hrs by sulforhodamine B assay; format: functional; details: NCI-H23, 48 h; in short: as §1
[9] = test system: BT-549; assay: Growth inhibition of human BT549 cells after 48 hrs by sulforhodamine B assay; format: functional; details: BT-549, 48 h; in short: as §1

Question: Which results are given for `COc1ccc(/C=C(/C(C)=O)c2cc(OC)c(OC)c(OC)c2)cc1O`?
Answer: GI50 [1]: 186 nM; TGI ([1]; read-out: pTGI (converted)): 19500 nM; Activity [2]: Non-toxic; GI50 [3]: 112 nM; TGI ([3]; read-out: pTGI (converted)): 1950 nM; GI50 [4]: 1230 nM; TGI ([4]; read-out: pTGI): > 100000 nM; GI50 [5]: 89.1 nM; TGI ([5]; read-out: pTGI (converted)): 74100 nM; GI50 [6]: 316 nM; TGI ([6]; read-out: pTGI): > 100000 nM; GI50 [7]: 151 nM; TGI ([7]; read-out: pTGI): > 100000 nM; GI50 [8]: 355 nM; TGI ([8]; read-out: pTGI): > 100000 nM; GI50 [9]: 427 nM; TGI ([9]; read-out: pTGI (converted)): 14100 nM
